Experiment [1] is described as follows: Cell cycle arrest in human NPC-TW01 cells assessed as accumulation at G0/G1 phase at 6.0 uM after 72 hrs by flow cytometry. It counts as functional, cell-based. In outline:
(§1)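 Exponentially growing cells were treated for 72 h. Controls received complete medium with 0.5% DMSO for 72 h. Cells were fixed, incubated with RNase and stained. DNA content was measured on a FACScan flow cytometer, and the percentage of cells in each cell-cycle phase was determined.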
(A flow cytometer gives signals particle by particle.)

The nature of experiment [2]: Cell cycle arrest in human NPC-TW01 cells assessed as accumulation at S phase at 6.0 uM after 72 hrs by flow cytometry. It counts as functional, cell-based. In outline:
as §1

Experiment [3] in a line: Cell cycle arrest in human NPC-TW01 cells assessed as accumulation at G2/M phase at 6.0 uM after 72 hrs by flow cytometry. The format is functional, cell-based. In outline: as §1
Experiment [4] is described as follows: Cell cycle arrest in human NPC-TW01 cells assessed as accumulation at sub-G1 phase at 6.0 uM after 72 hrs by flow cytometry. The format is functional, cell-based. In outline:
as §1

The subject of experiment [5] is MT2. Put plainly: Antiproliferative activity against human MT2 cells after 72 hrs by MTT assay. It counts as functional. To be noted: MT2, 72 h. In outline:
(§2)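 Cells were exposed to a range of concentrations for 72 h. Compounds came from 20 mM stocks in 100% DMSO. Cells were then given MEM with 0.4 mg/mL MTT for 2 h, and formazan was read at 570 nm. GI50 was taken from percentage conversion relative to mock-treated controls and reported as mean SD of three independent experiments.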
In general terms: Tetrazolium dyes change colour on reduction, which living cells bring about.

The nature of experiment [6]: Antiproliferative activity against human NPC-TW01 cells after 72 hrs by MTT assay. The format is functional. To be noted: NPC-TW01, 72 h. A digest of the protocol:
as §2

The test system of experiment [7] is NCI-H661. Nature of the experiment: Antiproliferative activity against human NCI-H661 cells after 72 hrs by MTT assay. The conditions noted are these: NCI-H661, 72 h. The format is functional. In outline: as §2
Experiment [8] is described as follows: Cell cycle arrest in human NPC-TW01 cells assessed as accumulation at sub-G1 phase at 48.0 uM after 72 hrs by flow cytometry. It counts as functional, cell-based. In outline:
as §1

Experiment [9] in a line: Cell cycle arrest in human NPC-TW01 cells assessed as accumulation at G2/M phase at 48.0 uM after 72 hrs by flow cytometry. It counts as functional, cell-based. In outline: as §1
Experiment [10] is described as follows: Cell cycle arrest in human NPC-TW01 cells assessed as accumulation at G0/G1 phase at 48.0 uM after 72 hrs by flow cytometry. The format is functional, cell-based. In outline: as §1
Experiment [11] can be described thus: Cell cycle arrest in human NPC-TW01 cells assessed as accumulation at S phase at 48.0 uM after 72 hrs by flow cytometry. The format is functional, cell-based. In outline:
as §1

In ChEMBL document CHEMBL1156563, “Synthesis and antiproliferative evaluation of amide-containing flavone and isoflavone derivatives” (Bioorg Med Chem, 2008) one finds Activity and GI50 data, which are given here for 11 compounds.

Broadly, the GI50 is the concentration that inhibits growth by half. Higher therefore signals lower sensitivity of the cells.

On to `O=c1cc(-c2ccccc2)oc2ccc(OC/C(=N\O)c3ccc(F)cc3)cc12`, for which the Activity in experiment [1] was found to be 22.3%; in [2], 33.2%; in experiment [3] it was 42.8%; in experiment [4] it was 1.7%.

For `O=C(COc1ccc2c(=O)c(-c3ccccc3)coc2c1)Nc1ccc(-c2ccccc2)cc1`, the concentration for 50% growth inhibition (GI50) is above 10 µM in experiment [5], 1.75 µM in [6] and above 10 µM in [7].

Regarding `O=C(COc1c(-c2ccccc2)oc2ccccc2c1=O)Nc1ccc2ccccc2c1`, the GI50 is above 10 µM in experiment [5], 6.52 µM in experiment [6] and 6.5 µM in [7].

Consider `O=C(COc1ccc2oc(-c3ccccc3)cc(=O)c2c1)Nc1ccccc1`, for which the results for the GI50 in experiment [5], in experiment [6] and in experiment [7] were 1.43 µM, 1.26 µM and 5.6 µM, respectively.

Regarding `O=C(COc1ccc2c(=O)cc(-c3ccccc3)oc2c1)Nc1ccc2ccccc2c1`, the GI50 in experiment [5], in [6] and in experiment [7] was above 10 µM each time.

Regarding `O=C(COc1ccc2c(=O)cc(-c3ccccc3)oc2c1)Nc1ccc(-c2ccccc2)cc1`, the 50% growth inhibitory concentration (GI50) in [5] is 2.48 µM; in experiment [6], 1.61 µM; in experiment [7], 1.28 µM.

`O=C(COc1ccc2c(=O)cc(-c3ccccc3)oc2c1)Nc1ccc(F)cc1`: the GI50 in experiment [5] is 6.41 µM; in experiment [6], above 10 µM; in experiment [7], 5.77 µM.

Regarding `COc1ccc(/C(COc2ccc3oc(-c4ccccc4)cc(=O)c3c2)=N/O)cc1`, the Activity in experiment [8] is 1.2%; in experiment [9], 70.8%; in [10] it was 0.5%; in experiment [11], 27.5%.

In the case of `O=C(COc1ccc2c(=O)c(-c3ccccc3)coc2c1)Nc1ccc2ccccc2c1`, the GI50 in [5] is 7.68 µM; in [6], 1.37 µM; in experiment [7] it was above 10 µM.

Turning to `COc1ccc(NC(=O)COc2c(-c3ccccc3)oc3ccccc3c2=O)cc1`, the values for the GI50 in [5], in experiment [6] and in experiment [7] were above 10 µM, 5.48 µM and 6.74 µM, respectively.

In the case of `O=C(COc1c(-c2ccccc2)oc2ccccc2c1=O)Nc1ccccc1`, the figures for the GI50 in [5], in experiment [6] and in experiment [7] were 6.72 µM, above 10 µM and above 10 µM, respectively.
